# Results taken from ChEMBL document CHEMBL1129793, “Quantitative structure-activity relationships for the in vitro antimycobacterial activity of pyrazinoic acid esters” (J Med Chem, 1996).
# What was measured:
# Mycobacterium kansasii [1] = test: In vitro activity against Mycobacterium kansasii (SWK); type: functional
# Summary of the method: (§1)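 Broth macrodilution MIC. Cultures were grown in modified Middlebrook 7H10 broth (agar and malachite green omitted) with 10% OADC and 0.05% Tween 80, shaken at 37 °C for 3 days, then diluted in 7H10 broth to 1 Klett unit/mL. Test agents were dissolved in water or DMSO and filter-sterilised, then serially diluted 2-fold in 7H10 broth at pH 5.8. Tubes were shaken at 37 °C for 7–10 days, with a drug-free control. MIC was the lowest concentration with no visible turbidity, expressed in mmol/L.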
# [2] = t1/2 (min) in equine serum; type: ADME, organism-based, Equus caballus; settings: horse
# Summary of the method: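 Ester from a 1 mg/mL stock was mixed with 5% aqueous equine serum in 0.01 M KH2PO4, pH 7.2. Aliquots were taken at 0, 5, 10, 15, 30, 60 and 120 min and quenched with an equal volume of acetonitrile, then filtered. Remaining ester was measured by isocratic reverse-phase HPLC (80% acetonitrile/20% 0.1 M sodium acetate, pH 5.0), with UV detection at 265 nm against a standard curve. Half-life is the time to 50% conversion to the acid.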
# [3] = tested on: Mycobacterium tuberculosis; test: In vitro activity against Mycobacterium tuberculosis (ATCC 35801); type: functional; summary of the method: as §1
# [4] = Partition coefficient (logP); type: physicochemical; settings: octanol/water
# Mycobacterium avium [5] = test: In vitro activity against Mycobacterium avium (MAC-101); type: functional; summary of the method: as §1
# [6] = tested on: Mycobacterium tuberculosis; test: In vitro activity against Mycobacterium tuberculosis (ATCC 35828); type: functional; summary of the method: as §1
# [7] = tested on: Mycobacterium tuberculosis; test: In vitro activity against Mycobacterium tuberculosis (ATCC 27294); type: functional; summary of the method: as §1
# Mycobacterium avium [8] = test: In vitro activity against Mycobacterium avium (ATCC49601); type: functional; summary of the method: as §1
# [9] = T1/2 in equine serum; type: ADME, organism-based, Equus caballus; settings: horse
# Summary of the method: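 Ester from a 1 mg/mL stock was mixed with 5% aqueous equine serum in 0.01 M KH2PO4, pH 7.2. Remaining ester was measured by isocratic reverse-phase HPLC (80% acetonitrile/20% 0.1 M sodium acetate, pH 5.0), with UV detection at 265 nm against a standard curve. Half-life is the time to 50% conversion to the acid.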
# Mycobacterium avium [10] = test: In vitro activity against Mycobacterium avium (MAC-101).; type: functional; summary of the method: as §1
# Mycobacterium kansasii [11] = test: in vitro activity against Mycobacterium kansasii (SWK).; type: functional
# Summary of the method: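 M. kansasii clinical isolate SWK was grown 3 days at 37 °C with shaking in modified Middlebrook 7H10 broth with 10% OADC and 0.05% Tween 80, then diluted. It was tested in serial 2-fold dilutions in 7H10 broth at pH 5.8, shaken at 37 °C for 7–10 days, with a drug-free control. MIC was the lowest concentration giving no visible turbidity, expressed in mmol/L.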
# Mycobacterium avium [12] = test: In vitro activity against Mycobacterium avium (ATCC 49601).; type: functional; summary of the method: as §1
Structure (SMILES),Log 1/MMIC (Mycobacterium kansasii [1]),half-life [2],Log 1/MMIC [3],logP [4],Log 1/MMIC (Mycobacterium avium [5]),Log 1/MMIC [6],Log 1/MMIC [7],Log 1/MMIC (Mycobacterium avium [8]),half-life [9],Log 1/MMIC (Mycobacterium avium [10]),Log 1/MMIC (Mycobacterium kansasii [11]),Log 1/MMIC (Mycobacterium avium [12])
CCCCCCC(C)OC(=O)c1cnc(F)cn1 (stereo not drawn),3.928,6.9 min,1.803,3.23,0.9,1.803,2.104,0.599,,,,
CCCCCCOC(=O)c1cnc(F)cn1,1.452,2.8 min,1.753,2.96,0.548,,,0.548,,,,
CCCCCCCC(C)OC(=O)c1cnc(Cl)cn1 (stereo not drawn),,,2.756,4.14,,2.153,2.455,,30 min,0.949,3.977,0.949
CCCOC(=O)c1cnc(C)cn1,1.353,124 min,1.654,1.15,0.45,,1.955,0.45,,,,
CCCCCCCOC(=O)c1cnc(C)cn1,,,2.976,3.35,,2.373,2.675,,3.2 min,0.868,1.771,0.868
CCC(C)OC(=O)c1cnccn1 (stereo not drawn),1.052,41.1 min,,1.05,-0.152,,1.353,-0.755,,,,
CCCCCCCCCCOC(=O)c1cnccn1,,,3.024,4.58,,3.024,2.723,,0.8 min,0.917,3.723,1.519
CCCCCCCCCCOC(=O)c1cnc(F)cn1,,,1.849,5.08,,1.849,2.15,,4 min,0.946,2.451,0.946
COC(=O)c1cnccn1,0.334,470 min,0.936,,-0.268,,1.237,-0.268,,,,
COC(=O)c1cnc(I)cn1,,,1.218,0.91,,1.218,1.218,,200 min,0.013,1.519,0.013
CC(C)COC(=O)c1cnc(Cl)cn1,,,2.934,1.97,,2.031,2.031,,11.8 min,0.526,2.33,0.526
CCCCCCCCC(C)OC(=O)c1cnc(Cl)cn1 (stereo not drawn),,,2.776,4.75,,3.998,3.697,,23.7 min,0.97,3.378,0.97
CCCCCCCCCC(C)(C)OC(=O)c1cnc(Cl)cn1,,,2.514,6.01,,1.31,1.611,,902 min,0.106,2.815,0.106
COC(=O)c1cnc(C)cn1,0.677,1200 min,1.279,0.15,-0.226,0.978,0.978,-0.226,,,,
O=C(OCc1ccccc1)c1cnccn1,2.331,4.3 min,,1.49,0.525,2.03,,0.525,,,,
CCCCCCCCCOC(=O)c1cnc(Cl)cn1,,,2.455,4.98,,3.977,3.977,,2.3 min,0.949,3.358,1.25
COC(=O)c1cnc(F)cn1,1.29,222 min,,0.27,0.387,,1.591,0.387,,,,
CCCCCC(CC)OC(=O)c1cnc(Cl)cn1 (stereo not drawn),,,3.035,4.24,,3.035,2.734,,7 min,0.626,3.955,0.927
CC(C)COC(=O)c1cnccn1,1.052,207 min,1.654,1.07,-0.152,1.654,1.955,-0.152,,,,
CCCCCCCCCC(C)OC(=O)c1cnc(Cl)cn1 (stereo not drawn),,,3.398,5.25,,2.495,3.087,,29.6 min,1.291,3.097,1.291
CCCCCC(CC)OC(=O)c1cnc(C)cn1 (stereo not drawn),1.796,1 min,2.7,3.72,0.592,1.495,1.194,0.592,,,,
CC(C)(C)OC(=O)c1cnc(Cl)cn1,,,2.031,1.7,,1.73,1.73,,1200 min,0.225,2.633,2.33
COC(=O)c1cnc(OC)cn1,0.42,300 min,,0.74,-0.183,,,-0.183,,,,
CCCCCCOC(=O)c1cnc(Cl)cn1,,,3.288,3.36,,2.686,3.288,,2.2 min,0.88,4.21,1.181
